# Bioassay records deposited in PubChem by several laboratories.
# HUVEC inhibit – inhibitors of HUVEC proliferation, primary screen, cell-based, 384-well; viability, % at 10 µM (by protocol); AID 648, 2007; CellTiter-Glo luminescence, 72 h; hits give low values; 1.1% of 86,000 active;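 active = viability at or below 30%; inactive = viability above 30%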;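 also: 100% = median luminescence of DMSO-only cell control wells on each plate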
# bCat KO growth – primary screen for growth suppressors in beta-catenin knockout HCT116 cells (colon tumor, human); HCT116 beta-catenin knockout viability, CellTiter-Glo, 60 h; hits give low values; viability, % at 10 µM; 1.5% of 140,000 active;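 active = viability at or under a set limit, the compound median less 4 SD, cut at about 6% in these data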;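 also: 0% = Hyamine 1622 control at 20 µM and 100% = untreated cell control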
# Cav3 T inh – Cav3.2 calcium influx blockers – cell-based, Fluo-4 calcium fluorescence, FDSS, MLSMR library, primary screen; Voltage-dependent T-type calcium channel subunit alpha-1H (Homo sapiens), O95180; Cav3.2-expressing cells; hits give low values; B-score at 10 µM; 4% of 100,000 active;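 active = single-dose well whose peak fluorescence ratio is a statistical outlier from its plate by either plate-standardised score or position-corrected B-score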
# Target sequence (O95180 whole entry, looked up): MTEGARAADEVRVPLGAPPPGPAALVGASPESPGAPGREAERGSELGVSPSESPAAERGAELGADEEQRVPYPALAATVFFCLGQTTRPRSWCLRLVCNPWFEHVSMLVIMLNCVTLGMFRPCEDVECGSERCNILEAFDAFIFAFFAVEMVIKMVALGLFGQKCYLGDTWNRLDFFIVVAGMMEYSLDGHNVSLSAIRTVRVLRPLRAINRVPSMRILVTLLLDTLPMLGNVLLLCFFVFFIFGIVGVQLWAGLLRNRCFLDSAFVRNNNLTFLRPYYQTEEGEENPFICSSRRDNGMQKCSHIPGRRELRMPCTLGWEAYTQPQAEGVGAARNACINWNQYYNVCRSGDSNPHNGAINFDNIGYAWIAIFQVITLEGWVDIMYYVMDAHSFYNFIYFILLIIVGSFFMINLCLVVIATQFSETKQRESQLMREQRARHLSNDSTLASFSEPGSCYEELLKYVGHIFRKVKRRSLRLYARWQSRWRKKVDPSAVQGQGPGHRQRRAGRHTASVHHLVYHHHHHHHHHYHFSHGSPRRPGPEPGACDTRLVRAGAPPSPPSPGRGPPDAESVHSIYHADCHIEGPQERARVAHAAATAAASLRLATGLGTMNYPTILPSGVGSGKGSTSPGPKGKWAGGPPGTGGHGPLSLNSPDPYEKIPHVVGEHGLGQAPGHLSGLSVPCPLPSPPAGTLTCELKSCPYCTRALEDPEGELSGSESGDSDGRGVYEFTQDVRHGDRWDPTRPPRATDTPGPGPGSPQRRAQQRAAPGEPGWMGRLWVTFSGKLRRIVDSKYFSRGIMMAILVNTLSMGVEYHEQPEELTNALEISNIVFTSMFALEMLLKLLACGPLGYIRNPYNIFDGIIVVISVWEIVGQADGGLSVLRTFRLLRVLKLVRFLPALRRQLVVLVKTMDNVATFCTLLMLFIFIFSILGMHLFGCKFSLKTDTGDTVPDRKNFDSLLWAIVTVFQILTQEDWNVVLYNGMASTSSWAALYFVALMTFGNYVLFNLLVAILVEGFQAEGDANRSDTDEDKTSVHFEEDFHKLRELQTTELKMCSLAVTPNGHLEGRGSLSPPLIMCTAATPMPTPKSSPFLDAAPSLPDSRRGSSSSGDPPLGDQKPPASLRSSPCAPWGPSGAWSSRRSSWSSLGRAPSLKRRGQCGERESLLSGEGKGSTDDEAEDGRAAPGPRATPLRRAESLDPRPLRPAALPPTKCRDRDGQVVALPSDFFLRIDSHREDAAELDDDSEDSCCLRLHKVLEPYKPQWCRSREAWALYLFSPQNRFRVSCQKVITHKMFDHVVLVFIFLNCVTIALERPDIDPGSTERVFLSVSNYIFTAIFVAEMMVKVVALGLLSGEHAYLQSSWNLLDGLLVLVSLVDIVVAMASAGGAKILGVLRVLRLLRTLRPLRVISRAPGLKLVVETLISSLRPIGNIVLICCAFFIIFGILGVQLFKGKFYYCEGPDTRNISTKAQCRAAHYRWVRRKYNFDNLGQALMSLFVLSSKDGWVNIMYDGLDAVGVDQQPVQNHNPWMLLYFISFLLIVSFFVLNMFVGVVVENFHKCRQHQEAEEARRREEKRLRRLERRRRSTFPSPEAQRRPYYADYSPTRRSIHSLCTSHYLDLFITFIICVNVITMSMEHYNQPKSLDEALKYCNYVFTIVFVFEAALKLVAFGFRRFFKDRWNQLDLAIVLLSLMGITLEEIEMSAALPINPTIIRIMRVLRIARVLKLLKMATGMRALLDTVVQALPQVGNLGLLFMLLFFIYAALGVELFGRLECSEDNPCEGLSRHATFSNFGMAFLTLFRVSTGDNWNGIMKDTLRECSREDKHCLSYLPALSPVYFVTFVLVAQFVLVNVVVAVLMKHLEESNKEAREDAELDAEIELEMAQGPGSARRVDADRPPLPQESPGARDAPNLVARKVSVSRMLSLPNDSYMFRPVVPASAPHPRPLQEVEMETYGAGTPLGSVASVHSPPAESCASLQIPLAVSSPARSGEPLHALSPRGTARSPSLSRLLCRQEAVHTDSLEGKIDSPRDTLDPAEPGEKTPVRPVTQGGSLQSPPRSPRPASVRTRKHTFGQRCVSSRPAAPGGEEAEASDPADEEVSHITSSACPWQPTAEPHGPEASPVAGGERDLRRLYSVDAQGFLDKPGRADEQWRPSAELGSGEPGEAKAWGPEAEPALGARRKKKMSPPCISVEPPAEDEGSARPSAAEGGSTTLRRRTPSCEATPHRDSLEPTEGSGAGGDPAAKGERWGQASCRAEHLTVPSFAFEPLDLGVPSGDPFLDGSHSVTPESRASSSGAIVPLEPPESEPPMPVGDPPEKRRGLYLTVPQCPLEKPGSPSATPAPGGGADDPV
# PTEN del growth – growth suppression of PTEN-null HCT116, primary screen, cell-based, CellTiter-Glo; AID 827, 2007; 1.2% of 140,000 active; HCT116 PTEN-null viability, 60 h; hits give low values; viability, % at 10 µM;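 active = viability at or below a set limit, 4 SD under the median of all tested compounds, cut at about 3.7% in these data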;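 also: PTEN knockout HCT116 line with beta catenin targeted HCT116 as companion control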
# H69AR inhibit – proliferation blockers of H69AR lung cancer cells, primary screen, cell-based, human, 86K library. H69AR lung tumor viability, ATP luminescence, 72 h; hits give low values. viability, % at 10 µM. 6% of 85,000 active. AID 598, 2007;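 active = viability at or below 40%; inactive = viability above 40%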;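 also: multidrug resistant small cell line overexpressing MRP-1 efflux transporter; 100% = mean luminescence of untreated control wells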
# Lung fibro prol – antiproliferative effect on LL 47 fibroblasts – human, LL 47 cells, CellTiter-Glo luminescence, primary screen; 1.1% of 85,000 active; LL 47 human lung fibroblast viability, ATP luminescence; hits give low values; viability, % at 10 µM;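 active = viability at or below 50% in the single dose screen; inactive = viability above 50%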;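 also: compound exposure lasted 72 h before the ATP readout; 100% = median luminescence of untreated cell-only wells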
#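 Test system: LL 47 human lung fibroblasts / Incubation: 72 h compound exposure at 37 °C after overnight plating / Technique: luminescent ATP detection, CellTiter-Glo / Compound dosing: 0.1% DMSO in all compound wells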
# An asterisk follows results filed as active; x = not tested or not shown. A selection: hits, their analogues and other compounds. The true share with any hit is near 7.1%.
SMILES,HUVEC inhibit,bCat KO growth,Cav3 T inh,PTEN del growth,H69AR inhibit,Lung fibro prol
C(=C1/CCCC2=C1Nc1ncnn1C2c1ccccc1)/c1ccccc1 (centres undefined),12.9*,1.5*,-0.0198,1.5*,0.8*,4.1*
CC(C)CCNC(=O)NC(=O)COC(=O)C1CCN(S(=O)(=O)c2ccccc2F)CC1,x,95.3,x,94.8,x,x
COc1cccc(C2c3c(oc4ccc(Cl)cc4c3=O)C(=O)N2c2cc(C)on2)c1OC (centres undefined),54.5,2.8*,-1.97,19.6,6.6*,71.9
N#Cc1c(-c2ccccc2)c(-c2ccccc2)n(Cc2ccco2)c1NC(=O)c1cccs1,x,73.3,-8.9*,70.3,x,x
c1coc(C2Nc3cccc4cccc(c34)N2)c1,77.7,92.5,x,89.5,6.7*,98.5
O=C(COC(=O)c1ccc([N+](=O)[O-])s1)Nc1ncc(C(F)(F)F)cc1Cl,x,79.7,x,80.8,x,x
CCC(C)(C)n1nnnc1C(c1ccncc1)N1CCC(Cc2ccccc2)CC1 (centres undefined),90.9,93.9,-3.7*,79.6,86.8,101.9
S=C1NC2=C(CCC/C2=C\c2ccccc2)C(c2ccccc2)N1 (centres undefined),x,90.6,x,94.7,x,x
CCCCc1ccc(-c2nc(NC(=O)C3C4CCC(O4)C3C(=O)O)sc2C)cc1 (centres undefined),x,85.0,-0.729,98.9,x,x
O=C(CCn1c(=O)[nH]c2ccsc2c1=O)N(CCc1ccccc1)Cc1ccccc1,89.7,55.8,-4.35*,52.9,86.7,100.3
COc1ccc(S(=O)(=O)Nc2ccccc2C(=O)NC(C)C)cc1OC,93.4,94.8,0.0888,98.2,82.0,95.5
COc1cccc(CNc2cnc3ccccc3c2)c1O,91.5,69.2,-4.5*,73.7,99.1,96.1
COCC(C)n1c(C)cc(C(=O)COC(=O)c2c(NC(C)=O)sc(C)c2C)c1C (centres undefined),30.9,x,0.509,x,3.2*,62.1
C/C(=N\Nc1cc(Cl)nc(C)n1)c1ccc(Cl)c(Cl)c1,x,90.0,0.16,82.6,x,x
Cn1c(C(=O)OCC(=O)NCc2ccco2)cc2sccc21,74.3,100.2,-0.0436,93.9,82.4,97.5
O=C(Nc1nccs1)c1ccc2c(=O)n3c(nc2c1)CCCCC3,x,91.9,x,93.7,x,x
COc1ccc2nc(NCc3ccccc3)[nH]c2c1,54.0,21.4,0.317,31.0,19.7*,67.2
CCOc1ccc(N(CC(=O)N2CC=C(c3ccccc3)CC2)S(=O)(=O)c2c(C)noc2C)cc1,98.1,61.6,-4.82*,59.6,87.6,103.0
CCCCc1ccc(-n2nnnc2SCC(=O)Nc2cc(OC)c([N+](=O)[O-])cc2C)cc1,x,86.8,x,79.5,x,x
C/C(=N\NC(=O)c1ccccc1O)C1C(=O)c2ccccc2C1=O,x,4.0*,-7.19*,5.3,x,x
COc1ccc(C(=O)NC(=O)Nc2cc(C)ccn2)cc1,65.2,49.1,-0.0706,56.8,39.8*,85.6
Cc1ccc(C(=O)NCCc2nnc3ccc(SCC(=O)Nc4c(C)cc(C)cc4C)nn23)cc1,x,88.4,x,80.9,x,x
Cc1ccccc1NC(=O)c1ccc(CN2CCC(Cc3ccccc3)CC2)cc1,x,88.0,-7.07*,96.6,x,x
CCOc1ccc2nc(NC(=O)CSc3ccc(Cl)cc3)sc2c1,97.0,98.8,-2.45,85.6,75.0,106.0
COc1ccc(CCNC(=O)COc2ccc(S(=O)(=O)N3CCOCC3)cc2)cc1,91.9,96.2,-0.066,95.0,99.1,97.2
SMILES,HUVEC inhibit,bCat KO growth,Cav3 T inh,PTEN del growth,H69AR inhibit,Lung fibro prol
CSc1nc2ccc3nc(NC(=O)c4ccccc4)sc3c2s1,109.2,89.9,-1.4,79.6,32.2*,97.3
CC(C)Cn1ccc(=O)n(CC(C)C)c1=O,x,92.8,x,103.5,x,x
COc1cc(CCCN2C(=S)NC[C@@H]2c2ccccc2)cc(OC)c1OC,x,x,1.25,x,x,x
c1ccc(CN2CCN(C3=Nc4cccc5cccc3c45)CC2)cc1,37.0,13.9,-0.222,13.0,35.1*,89.2
CCOc1ccc(Nc2oc(-c3ccc(Cl)cc3)nc2C#N)cc1,81.6,72.6,0.0516,63.3,32.5*,42.3*
COc1cnn(-c2ccc(C)cc2)c(=O)c1SCc1ccccc1,x,99.4,0.00351,86.5,x,x
CCc1cc(C(=O)Cc2ccc(F)cc2)c(O)cc1O,44.9,85.6,x,91.2,87.1,95.0
CSc1ccc(/C=N/NC(=O)CN2CCN(Cc3ccc(C)cc3)CC2)cc1,x,85.5,x,89.9,x,x
CCCSc1nsc(SCCC)c1C#N,90.1,96.9,-1.03,100.9,93.9,93.9
CCc1cccc(CC)c1NC(=O)COC(=O)c1ccc(F)c(S(=O)(=O)N(CC)CC)c1,x,91.4,x,92.7,x,x
CCOC(=O)/C(C#N)=C1/C=CN(c2ccc(C)cc2)C=N1,87.5,102.4,2.1,103.0,71.7,104.2
CCNC(=S)N/N=C/c1cccc(C)c1,x,92.9,x,103.4,x,x
Cc1c(Cl)cccc1Nc1nc(N)nc(CN2CCc3ccccc3C2)n1,89.1,64.0,-4.04*,52.5,14.9*,86.8
CCc1cccc(NC(=O)CCc2nc(-c3cccs3)no2)c1,98.9,103.1,-7.07*,94.9,99.4,107.5
Cc1cc(Cl)ccc1OCCCC(N)=O,85.5,96.6,-0.0102,102.7,110.8,41.6*
CCOc1ccc(-c2nnn(CC(=O)Nc3cc(OC)ccc3OC)n2)cc1OCC,61.8,107.8,0.55,94.1,97.2,94.0
CCn1nnc(NC(=O)C(C)Oc2ccc(Cl)cc2Cl)n1 (centres undefined),98.7,94.1,-0.0511,93.6,95.4,98.2
Cn1c(C(=O)N2CCCC2)cc2c(=O)n(C)c3ccccc3c21,99.9,95.5,0.58,104.9,80.4,93.1
Cc1ccc(N(C)C(=O)c2ccc3c(Cl)c4c(nc3c2)CCC4)cc1C,x,73.5,-5.53*,60.3,x,x
COc1cc2nc(NCCCN3CCN(C)CC3)n3nc(-c4ccccc4)nc3c2cc1OC,25.1*,2.2*,0.552,1.9*,28.4*,87.3
COc1ccccc1NC(=O)Nc1c(C)n(C)n(-c2ccccc2)c1=O,94.2,99.9,0.0956,92.7,32.2*,101.9
Cc1nnc(-c2cnn(C)c2N)n1Cc1cccc(Cl)c1,100.7,89.9,0.93,85.0,106.4,110.9
CCOc1cc(CNCCc2ccc(S(N)(=O)=O)cc2)ccc1OCc1ccc(Cl)cc1,x,1.4*,1.95,1.7*,x,x
CCOC(=O)c1[nH]c2ccccc2c1NC(=O)c1ccc2c(c1)OCO2,81.5,86.4,x,89.6,21.9*,78.1
Cn1cc(C(=O)N/N=C/C(Br)=C/c2ccccc2)ccc1=O,x,3.6*,x,3.3*,x,x
COc1ccccc1-n1cnc2cc(NCc3ccco3)ccc21,63.6,12.4,-2.09,15.2,23.1*,53.7
C#CC[N+]1(CC#Cc2ccc(C)cc2)CCCCC1,x,94.2,x,84.5,x,x
C=CCNC(=S)NNc1nc2c(c(=O)[nH]1)C1(CCCC1)Cc1ccccc1-2,x,79.2,x,91.9,x,x
